Results collected from several papers.
PRPF4B: Serine/threonine-protein kinase PRP4 homolog (PRPF4B, Homo sapiens, UniProt Q13523)

Nc1ncc(-c2nc(N3CCOCC3)nc(N3CCOCC3)n2)c(C(F)F)n1  remaining binding (Microtubule-associated serine/threonine-protein kinase 1 (MAST1, Homo sapiens, UniProt Q9Y2H9); binding, competition with immobilised ligand; 10 µM): 90%
C#Cc1n[nH]c2c(-c3cn([C@@H](C)c4ccccn4)c(=O)[nH]c3=O)cc(F)cc12  inhibition (Serine/threonine-protein kinase B-raf (BRAF, Homo sapiens, UniProt P15056); enzyme activity, inhibitor; 0.1 µM): -0.3%
Cn1cc(-c2cc(F)cc(N3CCn4c(cc5c4CCCC5)C3=O)c2CO)cc(Nc2ccc(N3CCN(C4COC4)CC3)cn2)c1=O  inhibition (Muscle, skeletal receptor tyrosine-protein kinase (MUSK, Homo sapiens, UniProt O15146); enzyme activity, inhibitor; 0.1 µM): 17%
Brc1cc2c(N3CCNCC3)nccn2c1  ΔTm (Beta-secretase 1 (BACE1, Homo sapiens, UniProt P56817); thermal stability, DSF; 2.1 mM, pH 5.4): -0.27 °C
Cn1cc(-c2cccc(N3CCc4c(sc5c4CC(C)(C)C5)C3=O)c2CO)cc(Nc2ccncn2)c1=O  inhibition (PAS domain-containing serine/threonine-protein kinase (PASK, Homo sapiens, UniProt Q96RG2); enzyme activity, inhibitor; 1 µM): 21%
Cc1nn(C)cc1-c1nc2c(N3CCN(Cc4ccc(Cl)cc4)CC3)c(Cl)cnc2[nH]1  remaining binding (Serine/threonine-protein kinase Nek5 (NEK5, Homo sapiens, UniProt Q6P3R8); binding, competition with immobilised ligand; 1 µM): 23%
Nc1ccc(-c2nsc(=O)o2)cc1  kinact/KI (Proteasome Macropain subunit MB1 (PSMB5, Homo sapiens, UniProt P28074); enzyme activity, inhibitor): 8.6 M⁻¹ s⁻¹
COc1cc(Cl)c(C(=O)N[C@@H](CN[C@H]2CC[C@@H](N)CC2)Cc2ccc(C#N)cc2)cc1-c1ccc(CN[C@H](C)c2ccc(C)cc2)o1  remaining activity (PRPF4B; enzyme activity, inhibitor; 1 µM): 90%
CCN(CC)CCCC[C@H](NC(=O)[C@H](CC(C)C)NC(=O)[C@H](C)NC(=O)[C@H](Cc1ccccc1)NC(=O)c1ccc(C(C)(C)C)cc1)C(=O)N[C@@H](CO)C(=O)OC  ΔTm (SWI/SNF-related matrix-associated actin-dependent regulator of chromatin subfamily A member 2 (SMARCA2, Homo sapiens, UniProt P51531); thermal stability, DSF; 25 µM): 0.14 °C
COc1ncccc1-c1cnn2ccc(N3CCN(C(=O)OC(C)C)CC3)nc12  remaining binding (Ribosomal protein S6 kinase alpha-2, C-terminal kinase domain (RPS6KA2, Homo sapiens, UniProt Q15349); binding, competition with immobilised ligand; 1 µM): 83%
CCN1CCN(Cc2ccc(C(=O)Nc3ccc(C)c(Oc4ccc5c(c4)CC(=O)N5)c3)cc2C(F)(F)F)CC1  remaining binding (PRPF4B; binding, competition with immobilised ligand; 1 µM): 100%
O=C(Nc1cccnn1)N1CCN([C@@H]2CCOc3cc(C(F)(F)F)ccc32)CC1  inhibition (Neuropeptide Y receptor type 1 (NPY1R, Homo sapiens, UniProt P25929); cell-free assay; 20 µM): -5%
